ChEMBL document CHEMBL1255475, “Mutant prevention concentrations of four carbapenems against gram-negative rods” (2010)
≈ marks a conversion by molar mass, not a printed value.

Assays:
Format in all cases: functional
Klebsiella pneumoniae [1] = experiment: Antibacterial activity against beta-lactamase-positive ESBL-negative Klebsiella pneumoniae E472 assessed as mutant prevention concentration after overnight incubation
Procedure, shortened: (§1)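 Overnight growth on blood trypticase soy agar (35°C, air) was resuspended in 0.9% saline and counted on drug-free Mueller-Hinton agar. […] Colonies were retested by agar dilution to confirm mutants. MPC was the lowest concentration preventing resistant-mutant growth.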

Escherichia coli [2] = experiment: Antibacterial activity against beta-lactamase-negative Escherichia coli E350 […] by agar dilution method
Escherichia coli [3] = experiment: Antibacterial activity against beta-lactamase-positive ESBL-positive Escherichia coli E460 incubated up to 7 days by agar dilution method; conditions: E460, 168 h
Procedure, shortened: (§2)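 MIC by CLSI agar dilution, with quality-control strains in each run. Beta-lactamase status was set by 30 μg cefazolin Kirby-Bauer disk diffusion. ESBL status was set by cefotaxime and ceftazidime disks (30 μg) with and without clavulanic acid (10 μg).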

Klebsiella pneumoniae [4] = experiment: Antibacterial activity against beta-lactamase-positive ESBL-negative Klebsiella pneumoniae E481 incubated up to 7 days by agar dilution method; conditions: E481, 168 h
Escherichia coli [5] = experiment: Antibacterial activity against beta-lactamase-negative Escherichia coli E346 assessed as mutant prevention concentration after overnight incubation
Klebsiella pneumoniae [6] = experiment: Antibacterial activity against beta-lactamase-positive ESBL-negative Klebsiella pneumoniae E473 assessed as mutant prevention concentration after overnight incubation; procedure, shortened: as §1
Klebsiella pneumoniae [7] = experiment: Antibacterial activity against beta-lactamase-positive ESBL-positive Klebsiella pneumoniae E457 assessed as mutant prevention concentration after overnight incubation; procedure, shortened: as §1
Escherichia coli [8] = experiment: Antibacterial activity against beta-lactamase-positive ESBL-negative Escherichia coli E412 incubated up to 7 days by agar dilution method; conditions: E412, 168 h; procedure, shortened: as §2
Escherichia coli [9] = experiment: Antibacterial activity against beta-lactamase-negative Escherichia coli E424 assessed as mutant prevention concentration after overnight incubation
Escherichia coli [10] = experiment: Antibacterial activity against beta-lactamase-negative Escherichia coli E348 assessed as mutant prevention concentration after overnight incubation
Klebsiella pneumoniae [11] = experiment: Antibacterial activity against beta-lactamase-negative Klebsiella pneumoniae E358 assessed as mutant prevention concentration after overnight incubation
Escherichia coli [12] = experiment: Antibacterial activity against beta-lactamase-positive ESBL-positive Escherichia coli E460 assessed as mutant prevention concentration after overnight incubation; procedure, shortened: as §1
Klebsiella pneumoniae [13] = experiment: Antibacterial activity against beta-lactamase-positive ESBL-positive Klebsiella pneumoniae E478 incubated up to 7 days by agar dilution method; conditions: E478, 168 h
Escherichia coli [14] = experiment: Antibacterial activity against beta-lactamase-positive ESBL-positive Escherichia coli E459 assessed as mutant prevention concentration after overnight incubation; procedure, shortened: as §1
Escherichia coli [15] = experiment: Antibacterial activity against beta-lactamase-positive ESBL-negative Escherichia coli E437 assessed as mutant prevention concentration after overnight incubation; procedure, shortened: as §1
Escherichia coli [16] = experiment: Antibacterial activity against beta-lactamase-positive ESBL-positive Escherichia coli E465 assessed as mutant prevention concentration after overnight incubation; procedure, shortened: as §1
Escherichia coli [17] = experiment: Antibacterial activity against beta-lactamase-positive ESBL-positive Escherichia coli E456 incubated up to 7 days by agar dilution method; conditions: E456, 168 h; procedure, shortened: as §2
Escherichia coli [18] = experiment: Antibacterial activity against beta-lactamase-negative Escherichia coli E424 […] by agar dilution method
Klebsiella pneumoniae [19] = experiment: Antibacterial activity against beta-lactamase-negative Klebsiella pneumoniae E420 incubated up to 7 days by agar dilution method; conditions: E420, 168 h; procedure, shortened: as §2
Klebsiella pneumoniae [20] = experiment: Antibacterial activity against beta-lactamase-positive ESBL-negative Klebsiella pneumoniae E479 incubated up to 7 days by agar dilution method; conditions: E479, 168 h
Procedure, shortened: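 MPC determination: overnight cultures on blood trypticase soy agar at 35°C in air were resuspended in 0.9% saline, and CFU were counted on drug-free Mueller-Hinton agar. […] Growth was retested by agar dilution to confirm mutants. MPC was the lowest concentration preventing resistant-mutant growth.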

Escherichia coli [21] = experiment: Antibacterial activity against beta-lactamase-positive ESBL-negative Escherichia coli E415 assessed as mutant prevention concentration after overnight incubation; procedure, shortened: as §1
Klebsiella pneumoniae [22] = experiment: Antibacterial activity against beta-lactamase-negative Klebsiella pneumoniae E362 incubated up to 7 days by agar dilution method; conditions: E362, 168 h
Klebsiella pneumoniae [23] = experiment: Antibacterial activity against beta-lactamase-negative Klebsiella pneumoniae E417 assessed as mutant prevention concentration after overnight incubation
Klebsiella pneumoniae [24] = experiment: Antibacterial activity against beta-lactamase-positive ESBL-negative Klebsiella pneumoniae E481 assessed as mutant prevention concentration after overnight incubation; procedure, shortened: as §1
Escherichia coli [25] = experiment: Antibacterial activity against beta-lactamase-positive ESBL-positive Escherichia coli E465 incubated up to 7 days by agar dilution method; conditions: E465, 168 h; procedure, shortened: as §2
Klebsiella pneumoniae [26] = experiment: Antibacterial activity against beta-lactamase-negative Klebsiella pneumoniae E360 incubated up to 7 days by agar dilution method; conditions: E360, 168 h
Klebsiella pneumoniae [27] = experiment: Antibacterial activity against beta-lactamase-negative Klebsiella pneumoniae E417 incubated up to 7 days by agar dilution method; conditions: E417, 168 h; procedure, shortened: as §2
Klebsiella pneumoniae [28] = experiment: Antibacterial activity against beta-lactamase-positive ESBL-negative Klebsiella pneumoniae E480 incubated up to 7 days by agar dilution method; conditions: E480, 168 h
Escherichia coli [29] = experiment: Antibacterial activity against beta-lactamase-positive ESBL-positive Escherichia coli E456 assessed as mutant prevention concentration after overnight incubation; procedure, shortened: as §1
Escherichia coli [30] = experiment: Antibacterial activity against beta-lactamase-negative Escherichia coli E345 assessed as mutant prevention concentration after overnight incubation
Klebsiella pneumoniae [31] = experiment: Antibacterial activity against beta-lactamase-negative Klebsiella pneumoniae E418 incubated up to 7 days by agar dilution method; conditions: E418, 168 h
Klebsiella pneumoniae [32] = experiment: Antibacterial activity against beta-lactamase-positive ESBL-positive Klebsiella pneumoniae E476 assessed as mutant prevention concentration after overnight incubation; procedure, shortened: as §1
Klebsiella pneumoniae [33] = experiment: Antibacterial activity against beta-lactamase-positive ESBL-positive Klebsiella pneumoniae E476 incubated up to 7 days by agar dilution method; conditions: E476, 168 h
Acinetobacter baumannii [34] = experiment: Antibacterial activity against Acinetobacter baumannii A849 assessed as mutant prevention concentration after overnight incubation
Acinetobacter baumannii [35] = experiment: Antibacterial activity against Acinetobacter baumannii A851 assessed as mutant prevention concentration after overnight incubation
Pseudomonas aeruginosa [36] = experiment: Antibacterial activity against Pseudomonas aeruginosa P323 assessed as mutant prevention concentration after overnight incubation
Pseudomonas aeruginosa [37] = experiment: Antibacterial activity against Pseudomonas aeruginosa P320 assessed as mutant prevention concentration after overnight incubation
Acinetobacter baumannii [38] = experiment: Antibacterial activity against Acinetobacter baumannii A928 assessed as mutant prevention concentration after overnight incubation
Pseudomonas aeruginosa [39] = experiment: Antibacterial activity against Pseudomonas aeruginosa P319 assessed as mutant prevention concentration after overnight incubation
Pseudomonas aeruginosa [40] = experiment: Antibacterial activity against Pseudomonas aeruginosa P365 assessed as mutant prevention concentration after overnight incubation
Pseudomonas aeruginosa [41] = experiment: Antibacterial activity against Pseudomonas aeruginosa P363 assessed as mutant prevention concentration after overnight incubation
Acinetobacter baumannii [42] = experiment: Antibacterial activity against Acinetobacter baumannii A901 assessed as mutant prevention concentration after overnight incubation
Acinetobacter baumannii [43] = experiment: Antibacterial activity against Acinetobacter baumannii A911 assessed as mutant prevention concentration after overnight incubation
Pseudomonas aeruginosa [44] = experiment: Antibacterial activity against Pseudomonas aeruginosa P352 assessed as mutant prevention concentration after overnight incubation
Acinetobacter baumannii [45] = experiment: Antibacterial activity against Acinetobacter baumannii A891 assessed as mutant prevention concentration after overnight incubation

With C[C@@H](O)[C@H]1C(=O)N2C(C(=O)O)=C(S[C@@H]3CN[C@H](C(=O)Nc4cccc(C(=O)O)c4)C3)[C@H](C)[C@H]12 the MPC (Klebsiella pneumoniae [1]) was 64 µg/mL, the MIC (Escherichia coli [2]) was 0.016 µg/mL (≈ 0.0336 µM) and the MIC (Escherichia coli [3]) was 0.125 µg/mL (≈ 0.263 µM). It also gave an MIC (Klebsiella pneumoniae [4]) of 4 µg/mL (≈ 8.41 µM), an MPC (Escherichia coli [5]) of 0.03 µg/mL and an MPC (Klebsiella pneumoniae [6]) of 32 µg/mL. It also gave an MPC (Klebsiella pneumoniae [7]) of 0.125 µg/mL, an MIC (Escherichia coli [8]) of 0.06 µg/mL (≈ 0.126 µM) and an MPC (Escherichia coli [9]) of 0.06 µg/mL. It also gave an MPC (Escherichia coli [10]) of 0.03 µg/mL, an MPC (Klebsiella pneumoniae [11]) of 0.03 µg/mL and an MPC (Escherichia coli [12]) of 0.5 µg/mL. It also gave an MIC (Klebsiella pneumoniae [13]) of 8 µg/mL (≈ 16.8 µM), an MPC (Escherichia coli [14]) of 0.06 µg/mL and an MPC (Escherichia coli [15]) of 0.125 µg/mL. The MPC (Escherichia coli [16]) was 8 µg/mL, the MIC (Escherichia coli [17]) was 0.125 µg/mL (≈ 0.263 µM) and the MIC (Escherichia coli [18]) was 0.016 µg/mL (≈ 0.0336 µM). For the same molecule, the MIC (Klebsiella pneumoniae [19]) was 0.008 µg/mL (≈ 0.0168 µM), the MIC (Klebsiella pneumoniae [20]) was 8 µg/mL (≈ 16.8 µM) and the MPC (Escherichia coli [21]) was 0.5 µg/mL. The MIC (Klebsiella pneumoniae [22]) was 0.016 µg/mL (≈ 0.0336 µM), the MPC (Klebsiella pneumoniae [23]) was 0.016 µg/mL and the MPC (Klebsiella pneumoniae [24]) was 8 µg/mL. For the same molecule, the MIC (Escherichia coli [25]) was 0.25 µg/mL (≈ 0.526 µM), the MIC (Klebsiella pneumoniae [26]) was 0.008 µg/mL (≈ 0.0168 µM) and the MIC (Klebsiella pneumoniae [27]) was 0.008 µg/mL (≈ 0.0168 µM). For the same molecule, the MIC (Klebsiella pneumoniae [28]) was 8 µg/mL (≈ 16.8 µM), the MPC (Escherichia coli [29]) was 2 µg/mL and the MPC (Escherichia coli [30]) was 0.03 µg/mL. It also gave an MIC (Klebsiella pneumoniae [31]) of 0.06 µg/mL (≈ 0.126 µM), an MPC (Klebsiella pneumoniae [32]) of 32 µg/mL and an MIC (Klebsiella pneumoniae [33]) of 8 µg/mL (≈ 16.8 µM).
Molecule C[C@@H](O)[C@H]1C(=O)N2C(C(=O)O)=C(S[C@@H]3CN[C@H](CNS(N)(=O)=O)C3)[C@H](C)[C@H]12 [DORIPENEM] has an MPC (Klebsiella pneumoniae [1]) of 64 µg/mL, an MPC (Acinetobacter baumannii [34]) of 16 µg/mL and an MIC (Escherichia coli [2]) of 0.06 µg/mL (≈ 0.143 µM). For the same molecule, the MIC (Escherichia coli [3]) was 0.03 µg/mL (≈ 0.0713 µM), the MIC (Klebsiella pneumoniae [4]) was 2 µg/mL (≈ 4.76 µM) and the MPC (Escherichia coli [5]) was 0.06 µg/mL. The MPC (Acinetobacter baumannii [35]) was 16 µg/mL, the MPC (Klebsiella pneumoniae [6]) was 8 µg/mL and the MPC (Klebsiella pneumoniae [7]) was 0.125 µg/mL. For the same molecule, the MPC (Pseudomonas aeruginosa [36]) was 4 µg/mL, the MIC (Escherichia coli [8]) was 0.03 µg/mL (≈ 0.0713 µM) and the MPC (Escherichia coli [9]) was 0.06 µg/mL. The MPC (Escherichia coli [10]) was 0.06 µg/mL, the MPC (Klebsiella pneumoniae [11]) was 0.125 µg/mL and the MPC (Pseudomonas aeruginosa [37]) was greater than 2 µg/mL. It also gave an MPC (Escherichia coli [12]) of 0.125 µg/mL, an MIC (Klebsiella pneumoniae [13]) of 2 µg/mL (≈ 4.76 µM) and an MPC (Escherichia coli [14]) of 0.125 µg/mL. It also gave an MPC (Escherichia coli [15]) of 0.125 µg/mL, an MPC (Acinetobacter baumannii [38]) of 1 µg/mL and an MPC (Escherichia coli [16]) of 0.5 µg/mL. For the same molecule, the MIC (Escherichia coli [17]) was 0.03 µg/mL (≈ 0.0713 µM), the MIC (Escherichia coli [18]) was 0.03 µg/mL (≈ 0.0713 µM) and the MPC (Pseudomonas aeruginosa [39]) was 8 µg/mL. The MIC (Klebsiella pneumoniae [19]) was 0.06 µg/mL (≈ 0.143 µM), the MIC (Klebsiella pneumoniae [20]) was 4 µg/mL (≈ 9.51 µM) and the MPC (Escherichia coli [21]) was 0.06 µg/mL. It also gave an MIC (Klebsiella pneumoniae [22]) of 0.06 µg/mL (≈ 0.143 µM), an MPC (Pseudomonas aeruginosa [40]) of 8 µg/mL and an MPC (Klebsiella pneumoniae [23]) of 0.125 µg/mL. The MPC (Klebsiella pneumoniae [24]) was 8 µg/mL, the MPC (Pseudomonas aeruginosa [41]) was 4 µg/mL and the MPC (Acinetobacter baumannii [42]) was 8 µg/mL. It also gave an MIC (Escherichia coli [25]) of 0.03 µg/mL (≈ 0.0713 µM), an MIC (Klebsiella pneumoniae [26]) of 0.06 µg/mL (≈ 0.143 µM) and an MIC (Klebsiella pneumoniae [27]) of 0.06 µg/mL (≈ 0.143 µM). It also gave an MIC (Klebsiella pneumoniae [28]) of 2 µg/mL (≈ 4.76 µM), an MPC (Acinetobacter baumannii [43]) of 8 µg/mL and an MPC (Pseudomonas aeruginosa [44]) of 2 µg/mL. The MPC (Escherichia coli [29]) was 0.25 µg/mL, the MPC (Escherichia coli [30]) was 0.06 µg/mL and the MPC (Acinetobacter baumannii [45]) was 2 µg/mL. For the same molecule, the MIC (Klebsiella pneumoniae [31]) was 0.125 µg/mL (≈ 0.297 µM), the MPC (Klebsiella pneumoniae [32]) was 8 µg/mL and the MIC (Klebsiella pneumoniae [33]) was 2 µg/mL (≈ 4.76 µM).
